Measurements pooled from the literature.
Lines come from different studies, so protocols differ.

SMILES	test system	setting	concentration
O=S(=O)(c1ccc(-c2ccc3nccc(Nc4ccncn4)c3c2)cc1)N1CCOCC1	female BALB/c mouse, plasma	intraperitoneal, 10 mg/kg, 1 h	1290 ng/mL
CC(C)Oc1cccc(-c2cnc(N3CCC(C(N)=O)CC3)s2)c1	male Swiss mouse, plasma	oral, 30 mg/kg, 15 min, single dose	416 ng/mL
O=c1nc(N2CCN(CC3CCCCC3)CC2)sc2c([N+](=O)[O-])cc(C(F)(F)F)cc12	CD-1 mouse, lung	intravenous, 10 mg/kg, 24 h	15 ng/mL
c1ccc(-c2nc(N3CCC(c4ccccn4)C3)c3ccccc3n2)nc1 (stereo not drawn)	female BALB/c mouse, plasma	oral, 50 mg/kg, 15 min	2130 ng/mL
COc1cc(F)c([C@@H]2CNC(=O)[C@H]2NC(=O)Nc2ccccc2)c(F)c1	C57BL/6 mouse, plasma	oral, 0.3 mg/kg, 2 h	3 nM
CC(C)(Nc1nc(-c2ccccn2)nc2ccccc12)c1ccccn1	female BALB/c mouse, plasma	oral, 50 mg/kg, 24 h	79 ng/mL
CC(C)CN(C[C@@H](O)[C@H](Cc1ccccc1)NC(=O)O[C@H]1CO[C@H]2OCC[C@H]21)S(=O)(=O)c1ccc(N)cc1	BALB/c mouse, plasma	intravenous, 2.5 mg/kg, 3 h	23.9 ng/mL
CC(C)Cc1nn(C)c(=O)c2c(SCCCO)n(Cc3cccc4ccccc34)cc12	mouse, brain	intraperitoneal, 20 mg/kg, 7 days	0 nM
O=C(O)C1CCN(c2ncc(-c3ccc4c(c3)OCCCO4)s2)CC1	male Swiss mouse, plasma	oral, 30 mg/kg, 15 min, single dose	15000 ng/mL
